Test results taken from ChEMBL document CHEMBL4251693, “Indolylmaleimide Derivative IM-17 Shows Cardioprotective Effects in Ischemia-Reperfusion Injury” (ACS Med Chem Lett, 2018).
The source made the active and inactive calls. The rule behind the calls is not given here.

Columns and labels:
Jurkat [1] = assay: Cytoprotective activity against CHX-induced necroptosis in human Jurkat cells assessed as increase in cell viability at 10 uM incubated for 1 hr followed by CHX stimulation by phase contrast microscopy; type: functional, cell-based
Outline: (§1)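 Jurkat necroptosis induced with FasL (100 ng/mL, 20 h) together with Z-VAD (100 μM) or cycloheximide (5 μM). Test agents were run at 10 μM alongside a necroptosis inhibitor at 30 μM. Viability read by AlamarBlue; morphology examined by phase-contrast imaging.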

Jurkat [2] = assay: Cytoprotective activity against CHX-induced necroptosis in human Jurkat cells assessed as increase in cell viability at 10 uM incubated for 1 hr followed by CHX stimulation by Alamar blue assay; type: functional, cell-based; outline: as §1
HL-60 [3] = assay: Cytoprotective activity against H2O2-induced necrosis in human HL60 cells assessed as increase in cell viability at 10 uM incubated for 1 hr followed by H2O2 stimulation measured after 4 hrs in presence of caspase inhibitor Z-VAD by phase contrast microscopy; type: functional, cell-based
Outline: (§2)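 HL-60 cells exposed to low-level H2O2 (30 μM, 4 h) with or without test agent (10 μM) or Z-VAD (100 μM). Viability read by AlamarBlue; morphology by phase-contrast imaging.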

HL-60 [4] = assay: Cytoprotective activity against actinomycin D-induced apoptosis in human HL60 cells assessed as increase in cell viability at 10 uM incubated for 1 hr followed by actinomycin D stimulation measured after 6 hrs by Alamar blue assay; type: functional, cell-based
Outline: (§3)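 HL-60 cells given a death inducer with or without test agent (10 μM) or Z-VAD (100 μM). Inducers were actinomycin D 1 μM for 6 h, camptothecin 1 μM for 6 h, etoposide 100 μM for 4 h, FasL 100 ng/mL for 18 h, H2O2 100 μM for 3 h, and TBHP 30 μM for 3 h. Viability read by AlamarBlue.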

HL-60 [5] = assay: Cytoprotective activity against TBHP-induced necrosis in human HL60 cells assessed as increase in cell viability at 10 uM incubated for 1 hr followed by TBHP stimulation measured after 3 hrs by Alamar blue assay; type: functional, cell-based; outline: as §3
HL-60 [6] = assay: Cytoprotective activity against Fas ligand-induced apoptosis in human HL60 cells assessed as increase in cell viability at 10 uM incubated for 1 hr followed by Fas ligand stimulation measured after 18 hrs by Alamar blue assay; type: functional, cell-based; outline: as §3
Jurkat [7] = assay: Cytoprotective activity against Z-VAD-induced necroptosis in human Jurkat cells assessed as increase in cell viability at 10 uM incubated for 1 hr followed by Z-VAD stimulation by Alamar blue assay; type: functional, cell-based; outline: as §1
Jurkat [8] = assay: Cytoprotective activity against FasL-induced apoptosis in human Jurkat cells assessed as increase in cell viability at 10 uM incubated for 1 hr followed by FasL stimulation measured after 18 hrs by Alamar blue assay; type: functional, cell-based
Outline: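 Jurkat cells exposed to FasL (100 ng/mL, 18 h) with or without test agent (10 μM) or Z-VAD (100 μM). Viability measured by AlamarBlue and morphology by phase-contrast imaging.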

Jurkat [9] = assay: Cytoprotective activity against FasL-induced necroptosis in human Jurkat cells assessed as increase in cell viability at 10 uM incubated for 1 hr followed by FasL stimulation measured after 20 hrs by Alamar blue assay; type: functional, cell-based; outline: as §1
HL-60 [10] = assay: Cytoprotective activity against H2O2-induced necrosis in human HL60 cells assessed as increase in cell viability at 10 uM incubated for 1 hr followed by H2O2 stimulation measured after 4 hrs by Alamar blue assay; type: functional, cell-based; outline: as §2
HL-60 [11] = assay: Cytoprotective activity against H2O2-induced apoptosis in human HL60 cells assessed as increase in cell viability at 10 uM incubated for 1 hr followed by H2O2 stimulation measured after 4 hrs in presence of caspase inhibitor Z-VAD by Alamar blue assay; type: functional, cell-based; outline: as §2
Jurkat [12] = assay: Cytoprotective activity against Z-VAD-induced necroptosis in human Jurkat cells assessed as increase in cell viability at 10 uM incubated for 1 hr followed by Z-VAD stimulation by phase contrast microscopy; type: functional, cell-based; outline: as §1
HL-60 [13] = assay: Cytoprotective activity against H2O2-induced necrosis in human HL60 cells incubated for 1 hr followed by H2O2 stimulation by LDH release assay; type: functional, cell-based; details: HL-60, 1 h
Outline: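 Necrosis of HL-60 cells induced by H2O2 and quantified as lactate dehydrogenase release from the cytosol; IC50 derived.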

HL-60 [14] = assay: Cytoprotective activity against H2O2-induced necrosis in human HL60 cells assessed as increase in cell viability at 10 uM incubated for 1 hr followed by H2O2 stimulation measured after 3 hrs by Alamar blue assay; type: functional, cell-based; outline: as §3
[15] = Stability in rat liver S9 fraction at 5 uM after 30 mins by HPLC method; type: ADME, subcellular; details: s9, 0.5 h
HL-60 [16] = assay: Cytoprotective activity against etoposide-induced apoptosis in human HL60 cells assessed as increase in cell viability at 10 uM incubated for 1 hr followed by etoposide stimulation measured after 4 hrs by Alamar blue assay; type: functional, cell-based; outline: as §3
HL-60 [17] = assay: Cytoprotective activity against camptothecin-induced apoptosis in human HL60 cells assessed as increase in cell viability at 10 uM incubated for 1 hr followed by camptothecin stimulation measured after 6 hrs by Alamar blue assay; type: functional, cell-based; outline: as §3
HL-60 [18] = assay: Cytoprotective activity against H2O2-induced apoptosis in human HL60 cells assessed as increase in cell viability at 10 uM incubated for 1 hr followed by H2O2 stimulation measured after 4 hrs in presence of caspase inhibitor Z-VAD by phase contrast microscopy; type: functional, cell-based; outline: as §2
H9c2 [19] = assay: Cytoprotective activity against TBHP-induced necrosis in rat H9c2 cells incubated for 4 hrs by LDH release assay; type: functional, cell-based; details: H9c2, 4 h
Outline: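 Rat cardiomyoblast H9c2 cells treated with TBHP (300 μM) with or without test compound; necrotic cell death quantified by LDH release assay.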

Jurkat [20] = assay: Cytoprotective activity against FasL-induced necroptosis in human Jurkat cells assessed as increase in cell viability at 10 uM incubated for 1 hr followed by FasL stimulation measured after 20 hrs by phase contrast microscopy; type: functional, cell-based; outline: as §1
HL-60 [21] = assay: Cytoprotective activity against H2O2-induced necrosis in human HL60 cells assessed as increase in cell viability at 10 uM incubated for 1 hr followed by H2O2 stimulation measured after 4 hrs in presence of caspase inhibitor Z-VAD by Alamar blue assay; type: functional, cell-based; outline: as §2
H9c2 [22] = assay: Cytotoxicity against rat H9c2 cells at 30 uM; type: cell-based; details: h9c2, 30 µM
HL-60 [23] = assay: Cytoprotective activity against H2O2-induced necrosis in human HL60 cells assessed as increase in cell viability at 10 uM incubated for 1 hr followed by H2O2 stimulation measured after 4 hrs by phase contrast microscopy; type: functional, cell-based; outline: as §2
[24] = Solubility of the compound in water; type: physicochemical; details: buffer

For CCCCCNC1=C(c2cn(C)c3ccccc23)C(=O)N(C)C1=O, which Activity (Jurkat [1]) is on record?
The Activity was “inactive”.

And the Activity (Jurkat [2])?
Its Activity is “inactive”.

And the Activity (HL-60 [3])?
Its Activity is “Active”.

What about the Activity (HL-60 [4]) of the same molecule?
The Activity was “inactive”.

And the Activity (HL-60 [5])?
The Activity was “Active”.

What about the Activity (HL-60 [6]) of the same molecule?
The Activity was “inactive”.

And the Activity (Jurkat [7])?
Its Activity is “inactive”.

What about the Activity (Jurkat [8]) of the same molecule?
Its Activity is “inactive”.

What about the Activity (Jurkat [9]) of the same molecule?
The Activity was “inactive”.

And the Activity (HL-60 [10])?
The Activity was “Active”.

What about the Activity (HL-60 [11]) of the same molecule?
The Activity was “Active”.

And the Activity (Jurkat [12])?
Its Activity is “inactive”.

And the IC50 (HL-60 [13])?
The IC50 was 250 nM.

What about the Activity (HL-60 [14]) of the same molecule?
Its Activity is “Active”.

And the Stability [15]?
The Stability was “Unstable”.

What about the Activity (HL-60 [16]) of the same molecule?
The Activity was “inactive”.

And the Activity (HL-60 [17])?
The Activity was “inactive”.

What about the Activity (HL-60 [18]) of the same molecule?
Its Activity is “Active”.

And the IC50 (H9c2 [19])?
Its IC50 is 3900 nM.

What about the Activity (Jurkat [20]) of the same molecule?
Its Activity is “inactive”.

And the Activity (HL-60 [21])?
Its Activity is “Active”.

And the Activity (H9c2 [22])?
The Activity was “Non-Toxic”.

What about the Activity (HL-60 [23]) of the same molecule?
The Activity was “Active”.

What about the solubility [24] of the same molecule?
The solubility was “Insoluble”.
